ChEMBL document CHEMBL1156077, “Piperazinyl-glutamate-pyrimidines as potent P2Y12 antagonists for inhibition of platelet aggregation” (Bioorg Med Chem Lett, 2009)

Assays:
[1] = biological target: T1, P2Y purinoceptor 12 (Homo sapiens, UniProt Q9H244); assay: Binding affinity at human recombinant P2Y12 receptor expressed in CHO cells by radioligand binding assay; format: cell-based
In short: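 Washed membranes from CHO cells transfected with synthetic human P2Y12 gene. Compounds as 7-point threefold dilutions, triplicate, 1 h at room temperature. Nonspecific binding defined with 300 nM 2-MeSADP. Filtered, washed with ice-cold Tris pH 7.4. Single-site fit; IC50 converted to Ki by Cheng–Prusoff, geometric mean of n≥2.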

[2] = Selectivity for human P2Y12 receptor over P2Y13
[3] = biological target: T1, P2Y purinoceptor 12; assay: Ratio of compound IC50 to AZD-6140 IC50 for P2Y12 receptor in human platelet rich plasma assessed as inhibition of ADP-induced platelet aggregation by light transmission aggregometry
In short: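 Human platelet-rich plasma was pre-incubated 5 min at 37 °C with compound across seven concentrations (10 down to 0.156). Aggregation was started with ADP (20, final) and followed by light transmission at 626 nm for 15 min at 37 °C. Duplicate concentration-response data were read at the 15-min end-point. IC50 was divided by the IC50 of AZD-6140 run on the same plate.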

[4] = Selectivity for human P2Y12 receptor over P2Y1
[5] = biological target: T1, P2Y purinoceptor 12; assay: Ratio of compound IC50 to thienopyrimidine IC50 for P2Y12 receptor in human platelet rich plasma assessed as inhibition of ADP-induced platelet aggregation by light transmission aggregometry
In short: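 Human platelet-rich plasma was pre-incubated 5 min at 37 °C with compound across seven concentrations (10 down to 0.156). Aggregation was started with ADP (20, final) and followed by light transmission at 626 nm for 15 min at 37 °C. Duplicate concentration-response data were read at the 15-min end-point. IC50 was divided by the IC50 of the thienopyrimidine reference run on the same plate.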

T1 sequence (Q9H244 whole entry): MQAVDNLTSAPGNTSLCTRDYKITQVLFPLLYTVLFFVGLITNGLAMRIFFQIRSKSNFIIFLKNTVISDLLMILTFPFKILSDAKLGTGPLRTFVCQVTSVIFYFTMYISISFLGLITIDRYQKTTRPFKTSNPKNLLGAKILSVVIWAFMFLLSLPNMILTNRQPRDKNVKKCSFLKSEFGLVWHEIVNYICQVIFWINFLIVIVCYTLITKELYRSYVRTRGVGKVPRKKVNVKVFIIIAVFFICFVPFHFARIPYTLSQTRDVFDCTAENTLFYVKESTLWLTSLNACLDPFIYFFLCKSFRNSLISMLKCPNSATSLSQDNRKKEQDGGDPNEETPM

Row | SMILES | Ki [1] | fold change (FC) [2] | Ratio IC50 [3] | fold change (FC) [4] | Ratio IC50 [5]
1 | CCCCCOC(=O)N1CCN(C(=O)[C@H](CCC(=O)O)NC(=O)c2nc(-c3ccccc3)cc(N3CCC(C(=O)N(CC)CC)CC3)n2)CC1 | 3.6 nM | > 340 | 1.5 | > 340 | 0.4
2 | CCCCCOC(=O)N1CCN(C(=O)[C@H](CCC(=O)O)NC(=O)c2cc(N3CCC(CN4CCCC4=O)CC3)nc(-c3ccccc3)n2)CC1 | 0.99 nM | > 340 | 2 | > 340 | 0.4
3 | CCCCCOC(=O)N1CCN(C(=O)[C@H](CCC(=O)O)NC(=O)c2cc(N3CCC(OC)CC3)nc(-c3ccccc3)n2)CC1 | 5 nM | > 340 | 1.6 | > 340 | 0.5
4 | CCCCCOC(=O)N1CCN(C(=O)[C@H](CCC(=O)O)NC(=O)c2cc(N3CCOCC3)nc(-c3ccccc3)n2)CC1 | 1 nM | > 340 | 7.9 | > 340 | 2
5 | CCCCCOC(=O)N1CCN(C(=O)[C@H](CCC(=O)O)NC(=O)c2nc(-c3ccccc3)cc(N3CCC(N4CCOCC4)CC3)n2)CC1 | 5.9 nM | > 340 | 3.9 | > 340 | 0.8
6 | CCCCCOC(=O)N1CCN(C(=O)[C@H](CCC(=O)O)NC(=O)c2nc(-c3ccccc3)cc(N3CCC(OCCOC)CC3)n2)CC1 | 7.1 nM | > 340 | 5.3 | > 340 | 1.2
7 | CCCCCOC(=O)N1CCN(C(=O)[C@H](CCC(=O)O)NC(=O)c2cc(N3CCC(CN(CC)CC)CC3)nc(-c3ccccc3)n2)CC1 | 0.61 nM | > 340 | 0.8 | > 340 | 0.2
8 | CCCCCOC(=O)N1CCN(C(=O)[C@H](CCC(=O)O)NC(=O)c2cc(N3CCN(C(=O)N(C)C)CC3)nc(-c3ccccc3)n2)CC1 | 2.9 nM | > 340 | 1.5 | > 340 | 0.3
9 | CCCCCOC(=O)N1CCN(C(=O)[C@H](CCC(=O)O)NC(=O)c2nc(-c3ccccc3)cc(N3CCC(N)CC3)n2)CC1 | 8.4 nM | > 340 | 3.1 | > 340 | 0.6
10 | CCCCOC(=O)N1CCN(C(=O)[C@H](CCC(=O)O)NC(=O)c2cc(N3CCC(OC)CC3)nc(-c3ccccc3)n2)CC1 | 1.4 nM | > 340 | 2.7 | > 340 | 0.4
11 | CCCCCOC(=O)N1CCN(C(=O)[C@H](CCC(=O)O)NC(=O)c2cc(N3CCN(CC(=O)N(C)C)CC3)nc(-c3ccccc3)n2)CC1 | 2.6 nM | > 340 | 0.5 | > 340 | 0.1
12 | CCCCCOC(=O)N1CCN(C(=O)[C@H](CCC(=O)O)NC(=O)c2nc(-c3ccccc3)cc(N3CCC(CNCC)CC3)n2)CC1 | 11 nM | > 340 | 1.6 | > 340 | 0.4
13 | CCCCOC(=O)N1CCN(C(=O)[C@H](CCC(=O)O)NC(=O)c2cc(OCCN(CC)CC)nc(-c3ccccc3)n2)CC1 | 72 nM | > 340 | 4.3 | > 340 | 1.1
14 | CCCCOC(=O)N1CCN(C(=O)[C@H](CCC(=O)O)NC(=O)c2cc(N3CCC(C(=O)N4CCCC4)CC3)nc(-c3ccccc3)n2)CC1 | 0.7 nM | > 340 | 0.4 | > 340 | 0.08
15 | CCCCOC(=O)N1CCN(C(=O)[C@H](CCC(=O)O)NC(=O)c2cc(N3CCC(N4CCOCC4)CC3)nc(-c3ccccc3)n2)CC1 | 1.3 nM | > 340 | 1.1 | > 340 | 0.2
16 | CCCCCOC(=O)N1CCN(C(=O)[C@H](CCC(=O)O)NC(=O)c2cc(NCCCN(C)C)nc(-c3ccccc3)n2)CC1 | 4.8 nM | > 340 | 1.7 | > 340 | 0.6
17 | CCCCCOC(=O)N1CCN(C(=O)[C@H](CCC(=O)O)NC(=O)c2cc(N3CCN(C(C)=O)CC3)nc(-c3ccccc3)n2)CC1 | 3.7 nM | > 340 | 1 | > 340 | 0.3
18 | CCCCCOC(=O)N1CCN(C(=O)[C@H](CCC(=O)O)NC(=O)c2nc(-c3ccccc3)cc(N3CCN(C(C)=O)CC3)n2)CC1 | 29 nM | > 340 | 8.9 | > 340 | 1.8
19 | CCCCCOC(=O)N1CCN(C(=O)[C@H](CCC(=O)O)NC(=O)c2cc(N3CCC(C(=O)N(C)C)CC3)nc(-c3ccccc3)n2)CC1 | 2.5 nM | > 340 | 0.3 | > 340 | 0.1
20 | CCCCCOC(=O)N1CCN(C(=O)[C@H](CCC(=O)O)NC(=O)c2nc(-c3ccccc3)cc(N3CCC(N4CCCC4)CC3)n2)CC1 | 7.4 nM | > 340 | 2.4 | > 340 | 0.4
21 | CCCCCOC(=O)N1CCN(C(=O)[C@H](CCC(=O)O)NC(=O)c2nc(OCCCN3CCOCC3)cc(-c3ccccc3)n2)CC1 | 11 nM | > 340 | 6.6 | > 340 | 1.2
22 | CCCCOC(=O)N1CCN(C(=O)[C@H](CCC(=O)O)NC(=O)c2cc(N3CCC(C(=O)N(C)C)CC3)nc(-c3ccccc3)n2)CC1 | 1.3 nM | > 340 | 1.1 | > 340 | 0.2
23 | CCCCCOC(=O)N1CCN(C(=O)[C@H](CCC(=O)O)NC(=O)c2cc(N3CCNCC3)nc(-c3ccccc3)n2)CC1 | 2 nM | > 340 | 1.4 | > 340 | 0.3
24 | CCCCCOC(=O)N1CCN(C(=O)[C@H](CCC(=O)O)NC(=O)c2cc(N3CCC(CC(=O)N4CCCC4)CC3)nc(-c3ccccc3)n2)CC1 | 1.6 nM | > 340 | 2 | > 340 | 0.3
25 | CCCCCOC(=O)N1CCN(C(=O)[C@H](CCC(=O)O)NC(=O)c2cc(N3CCC(N)CC3)nc(-c3ccccc3)n2)CC1 | 0.69 nM | > 340 | 0.5 | > 340 | 0.2
26 | CCCCCOC(=O)N1CCN(C(=O)[C@H](CCC(=O)O)NC(=O)c2cc(N3CCC(COCCOC)CC3)nc(-c3ccccc3)n2)CC1 | 4.3 nM | > 340 | 1.2 | > 340 | 0.3
27 | CCCCCOC(=O)N1CCN(C(=O)[C@H](CCC(=O)O)NC(=O)c2cc(OCCOC)nc(-c3ccccc3)n2)CC1 | 1.2 nM | > 340 | 8.8 | > 340 | 1.2
28 | CCCCCOC(=O)N1CCN(C(=O)[C@H](CCC(=O)O)NC(=O)c2cc(NCC3CCNC3)nc(-c3ccccc3)n2)CC1 (stereo not given in full) | 4.1 nM | > 340 | 2.3 | > 340 | 0.5
